{"source": "ChEMBL document CHEMBL1129606", "about": "“Synthesis and bioevaluation of delta 7-5-desaturase inhibitors, an enzyme late in the biosynthesis of the fungal sterol ergosterol” (J Med Chem, 1996)"}
{"biological_target": "Delta(7)-sterol 5(6)-desaturase", "test": "Inhibition of 5-Desaturase involved in ergosterol biosynthesis", "design": "species or system Saccharomyces cerevisiae", "outline": "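Microsomal Δ7-sterol 5-desaturase from aerobically grown S. cerevisiae (37 °C, YPD). Cells bead-disrupted in 0.1 M Tris-HCl pH 7.4, 94500g pellet, desalted on Sephadex G-50. Incubated with Tween 20, FeCl3, NADPH and [5α,6α-3H]-7,22(E)-ergostadien-3β-ol with varied inhibitor, all else held constant. Alkali quench, EtOAc extraction, aqueous 3H2O scintillation-counted. IC50 from inverse velocity vs inhibitor concentration; mean of ≥2 experiments.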", "units": {"IC50": "µM"}}
{"smiles": "C[C@]12CC[C@H](O)C[C@]1(C(N)=O)CC=C1CCC12", "note": "(some centres not stated)", "IC50": 114}
{"smiles": "C[C@]12CC[C@H](O)C[C@@H]1[C@@H](O)C=C1CCC12", "note": "(some centres not stated)", "IC50": 47}
{"smiles": "C[C@]12CC[C@H](O)C[C@]1(/C=N/O)CC=C1CCC12", "note": "(some centres not stated)", "IC50": 136}
{"smiles": "C[C@]12CC[C@H](O)[C@H]3O[C@]31CC=C1CCC12", "note": "(some centres not stated)", "IC50": 66}
{"smiles": "C[C@]12CC[C@H](O)C[C@]1(C(=O)O)CC=C1CCC12", "note": "(some centres not stated)", "IC50": 111}
{"smiles": "C[C@]12CC[C@H](O)C[C@]1(C=O)CC=C1CCC12", "note": "(some centres not stated)", "IC50": 116}
{"smiles": "C[C@]12CC[C@H](O)C[C@]1(S)CC=C1CCC12", "note": "(some centres not stated)", "IC50": 80}
{"smiles": "C[C@]12CC[C@H](O)C[C@]1(O)[C@H](O)C=C1CCC12", "note": "(some centres not stated)", "IC50": 96}
{"smiles": "C[C@]12CC[C@H](O)C[C@]1(CO)CC=C1CCC12", "note": "(some centres not stated)", "IC50": 112}
{"smiles": "C[C@]12CC[C@H](O)C[C@]1(O)[C@@H](O)C=C1CCC12", "note": "(some centres not stated)", "IC50": 149}
{"smiles": "C[C@]12CC[C@H](O)C[C@]1(O)CC=C1CCC12", "note": "(some centres not stated)", "IC50": 148}
{"smiles": "C[C@]12CC[C@H](O)C[C@]1(C#N)CC=C1CCC12", "note": "(some centres not stated)", "IC50": 131}
